# Test results from PMC12510370 (Chemical Science, 2025).
# Read-outs that look alike come from different tables or passages of the source.
# Legend:
# Format in all cases: cell-based
# A549 cells = experiment: MTT
# Procedure, shortened: (§1)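 MTT assay on A549, HeLa and MRC9 cells, with cells kept in the dark or irradiated at 450 nm (15.5 mW cm−2, 15 min). […] IC50 values were derived for dark and light conditions. For A549 and HeLa, PI = IC50,dark/IC50,light.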
# HeLa cells [1] = experiment: MTT
# Procedure, shortened: as §1
# normal MRC9 cells = experiment: MTT
# Procedure, shortened: as §1
# HeLa cells [2] = experiment: Mitochondrial membrane potential with JC-1; conditions: 50 μM, 15 min, positive control
# Procedure, shortened: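 HeLa cells were untreated, given CCCP (50 μM, 15 min) as positive control, or treated with the test compound (4.5 nM, 24 h). Treated cells were then kept in the dark for 24 h or irradiated (450 nm, 15.5 mW cm−2, 15 min) and incubated 24 h more. Staining used JC-1 (2 μg mL−1, 20 min; λex 488 nm; monomer emission 510–530 nm, J-aggregate emission 590–610 nm).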
"IC50 (A549 cells; read-out: IC50,dark, A549, in the dark) [µM]","IC50 (A549 cells; read-out: IC50,light, A549, irradiation at 450 nm (15.5 mW cm^−2, 15 min)) [µM]","IC50 (HeLa cells [1]; read-out: IC50,dark, in the dark) [µM]","IC50 (HeLa cells [1]; read-out: IC50,light, irradiation at 450 nm (15.5 mW cm^−2, 15 min)) [µM]",Molecule,"IC50 (normal MRC9 cells; read-out: IC50,dark, MRC9, in the dark) [µM]","IC50 (normal MRC9 cells; read-out: IC50,light, MRC9, irradiation at 450 nm (15.5 mW cm^−2, 15 min)) [µM]",mitochondrial membrane potential (JC-1) (HeLa cells [2])
> 100,> 100,> 100,> 100,"1-phenyl-5-thioxo-5,6-dihydro-[1,2,4]triazolo[1,5-c]quinazolin-1-ium-2-thiolate [p-Httqt]",> 100,> 100,–
–,–,–,–,"N#CC(C#N)=NNc1cccc(Cl)c1 [CCCP, carbonyl cyanide m-chlorophenyl hydrazone]",–,–,reduced the intensity of the red channel
